In ChEMBL document CHEMBL4402570, “Discovery and Optimization of Novel Pyrazolopyrimidines as Potent and Orally Bioavailable Allosteric HIV-1 Integrase Inhibitors” (J Med Chem, 2020):

What was measured:
[1] = Cytotoxicity against human MT2 cells measured after 4 days by XTT assay; type: cell-based
Procedure, shortened: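 MT-2 cell viability measured by XTT after 4 days of compound exposure, run in parallel with the antiviral assay; CC50 from n ≥ 2 determinations.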

[2] = Therapeutic index, ratio of CC50 for human MT2 cells to EC50 for HIV1 NL4-3 infected in human MT2 cells; type: toxicity, cell-based; details: read-out: Ratio CC50/EC50
[3] = Tmax in Sprague-Dawley rat at 1 mg/kg, iv infusion for 10 mins or 5 mg/kg, po administered via gavage by LC-MS/MS analysis; type: ADME, organism-based; details: in vivo
Procedure, shortened: (§1)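 Rats given iv via implanted venous cannula as 10 min infusion, or oral gavage after overnight fast; vehicle 10% dimethylacetamide/90% PEG400 for both routes. Plasma from venous-port blood, treated with CH3CN containing internal standard, analysed by LC-MS/MS; oral plasma levels followed 24 h after 5 mg/kg. Parameters by noncompartmental analysis of concentration-time data.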

[4] = Half life in Sprague-Dawley rat at 1 mg/kg, iv infusion for 10 mins or 5 mg/kg, po administered via gavage by LC-MS/MS analysis; type: ADME, organism-based; details: in vivo; procedure, shortened: as §1
[5] = Clearance in Sprague-Dawley rat at 1 mg/kg, iv infusion for 10 mins or 5 mg/kg, po administered via gavage by LC-MS/MS analysis; type: ADME, organism-based; details: in vivo; procedure, shortened: as §1
[6] = Volume of distribution at steady state in Sprague-Dawley rat at 1 mg/kg, iv infusion for 10 mins or 5 mg/kg, po administered via gavage by LC-MS/MS analysis; type: ADME, organism-based; details: in vivo, read-out: Vdss; procedure, shortened: as §1
[7] = test system: Human immunodeficiency virus 1; assay: Antiviral activity against HIV1 NL4-3 infected in human MT2 cells measured after 3 to 4 days in presence of human serum albumin by luciferase reporter gene assay; type: functional, organism-based; details: Human immunodeficiency virus 1, NL4-3, MT2
[8] = Oral bioavailability in Sprague-Dawley rat at 5 mg/kg administered via gavage by LC-MS/MS analysis; type: ADME, organism-based; details: in vivo; procedure, shortened: as §1
[9] = Cmax in Sprague-Dawley rat at 1 mg/kg, iv infusion for 10 mins or 5 mg/kg, po administered via gavage by LC-MS/MS analysis; type: ADME, organism-based; details: in vivo; procedure, shortened: as §1
[10] = AUC (0 to 24 hrs) in Sprague-Dawley rat at 1 mg/kg, iv infusion for 10 mins or 5 mg/kg, po administered via gavage by LC-MS/MS analysis; type: ADME, organism-based; details: in vivo; procedure, shortened: as §1
[11] = test system: Human immunodeficiency virus 1; assay: Antiviral activity against HIV1 NL4-3 infected in human MT2 cells measured after 3 to 4 days by luciferase reporter gene assay; type: functional, organism-based; details: Human immunodeficiency virus 1, NL4-3, MT2
[12] = Permeability of the compound in pH 7.4 buffer at 100 uM measured after 4 hrs by sandwich-PAMPA; type: ADME; details: read-out: permeability
Procedure, shortened: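 Parallel artificial membrane permeability: compound at 100 μM in donor buffer pH 7.4, permeating to acceptor through artificial membrane over 4 h; donor, acceptor and t0 solutions read by UV plate reader; triplicate.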

[13] = Stability of the compound in rat liver microsomes assessed as parent compound remaining at 0.5 uM measured after 10 mins in presence of NADPH by LC-MS/MS analysis; type: ADME, Microsome; details: read-out: Stability
Procedure, shortened: (§2)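 CYP-mediated turnover: 0.5 μM compound with human or rat liver microsomes (1 mg/mL) in 100 mM sodium phosphate pH 7.4, 6.6 mM MgCl2, 37 °C; started with NADPH, DMSO 0.014%. Samples quenched at 0 and 10 min; parent remaining by LC-MS/MS; duplicate.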

[14] = Stability of the compound in human liver microsomes assessed as parent compound remaining at 0.5 uM measured after 10 mins in presence of NADPH by LC-MS/MS analysis; type: ADME, Microsome; details: read-out: Stability; procedure, shortened: as §2
[15] = test system: Human immunodeficiency virus 1; assay: Selectivity ratio of EC50 for HIV1 NL4-3 infected in human MT2 cells in presence of human serum albumin to EC50 for HIV1 NL4-3 infected in human MT2 cells in absence of human serum albumin; type: functional

Tmax [3]: 3 h
half-life [4]: 4.1 h
clearance [5]: 7.1 mL/min/kg
Vd [6]: 0.5 L/kg
EC50 [7]: 30 nM
bioavailability [8]: 32%
Cmax [9]: 1290 nM
AUC(0-t) [10]: 6.3 µM·h
EC50 [11]: 6 nM
Papp at 4 h, 100 µM [12]: 47.1 ×10⁻⁶ cm/s
remaining at 10 min, 0.5 µM [13]: 97%
remaining at 10 min, 0.5 µM [14]: 95%
Structure (SMILES): Cc1ccccc1-c1cccc(-c2cc3nc(C)c([C@H](OC(C)(C)C)C(=O)O)c(-c4cc(F)c5c(c4C)CCCO5)n3n2)c1
CC50 at 96 h [1]: 28200 nM
selectivity ratio [2]: 4690
Ratio EC50 [15]: 5
